Laboratory results: ChEMBL document CHEMBL1125181, “Naphthosultam derivatives: a new class of potent and selective 5-HT2 antagonists” (J Med Chem, 1991)
pIC50, pKi: −log10 of the molar value.

Legend:
Rattus norvegicus [1] = assay: The concentration required to induce head twich for 16 hours in rats when given sc (in vivo); type: functional
Method in brief: (§1)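 Rats, 6 per dose, dosed sc or po, then given mescaline 20 mg/kg iv 1 h later (6 or 16 h later for duration of action). Head twitches counted for 15 min from injection. Fewer than 3 twitches counted as antagonism.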

Mus musculus [2] = assay: The concentration required to induce head twich in mice when given po (in vivo); type: functional
Method in brief: (§2)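 Mice, 6 per dose, dosed sc 60 min or po 90 min before mescaline 50 mg/kg ip. Observed for 2 min starting 15 min after mescaline; head twitches scored as all-or-none.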

Histamine H1 receptor = Histamine H1 receptor (Cavia porcellus, UniProt P31389); assay: Binding constant against histamine H1 receptor […]
Method in brief: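 Male guinea pig cerebellar membranes (0.35 mg/mL protein) in 50 mM sodium phosphate pH 7.5. Incubated 30 min at 25 °C with compound and [3H]mepyramine (final 0.7 nM). Nonspecific binding from 10⁻⁶ M promethazine. Filtration through glass-fibre filters and liquid scintillation counting.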

Rattus norvegicus [3] = assay: The concentration required to induce head twich for 6 hours in rats when given po (in vivo); type: functional; method in brief: as §1
Rattus norvegicus [4] = assay: The concentration required to induce head twich for 1 hours in rats when given po (in vivo); type: functional; method in brief: as §1
D(2) dopamine receptor [5] = molecular target: T1, D(2) dopamine receptor (Rattus norvegicus, UniProt P61169); assay: Binding constant against dopamine receptor D2 […]
Method in brief: (§3)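 Rat striatal membranes (0.05 mg/mL protein) in Tris-HCl with BSA 2 mg/mL, NaCl, cinanserin 10⁻⁶ M and compound. [3H]spiperone (final 0.05 nM) added after 5 min, incubation continued 40 min. Nonspecific binding from 10⁻⁶ M sulpiride. Filtration and scintillation counting.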

Rattus norvegicus [6] = assay: The concentration required to induce head twich for 16 hours in rats when given po (in vivo); type: functional; method in brief: as §1
[7] = molecular target: T2, 5-hydroxytryptamine receptor 1A (Rattus norvegicus, UniProt P19327); assay: Binding constant against 5-hydroxytryptamine 1A receptor (in vivo); details: in the assay text read “(in vitro)” for “(in vivo)”
T2 sequence (P19327 whole entry): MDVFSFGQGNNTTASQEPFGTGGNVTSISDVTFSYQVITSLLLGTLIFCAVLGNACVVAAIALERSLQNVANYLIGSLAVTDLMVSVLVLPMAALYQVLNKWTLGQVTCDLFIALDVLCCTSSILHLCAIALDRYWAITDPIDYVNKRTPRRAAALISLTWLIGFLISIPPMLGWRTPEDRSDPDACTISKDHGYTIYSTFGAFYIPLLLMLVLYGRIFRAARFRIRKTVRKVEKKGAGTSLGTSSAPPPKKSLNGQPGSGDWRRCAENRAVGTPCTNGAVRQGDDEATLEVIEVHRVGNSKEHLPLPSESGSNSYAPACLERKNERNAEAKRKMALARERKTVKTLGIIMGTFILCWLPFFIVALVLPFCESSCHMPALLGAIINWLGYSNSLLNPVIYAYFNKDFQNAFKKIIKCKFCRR
Method in brief: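 Rat hippocampal membranes (1 mg/mL protein, Tris-HCl) preincubated 5 min at 37 °C with compound, then [3H]-8-OH-DPAT (final 1 nM) added for a further 10 min. Nonspecific binding from 10⁻⁵ M serotonin. Filtration through glass-fibre filters, two ice-cold buffer washes, scintillation counting of bound radioactivity.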

Rattus norvegicus [8] = assay: The concentration required to induce head twich for 1 hours in rats when given sc (in vivo); type: functional; method in brief: as §1
Mus musculus [9] = assay: The concentration required to induce head twich in mice when given sc (in vivo); type: functional; method in brief: as §2
D(2) dopamine receptor [10] = molecular target: T1, D(2) dopamine receptor; assay: The concentration required to inhibit [3H]spiperone binding to dopamine receptor D2 in rat brain membranes (in vitro); type: cell membranes; method in brief: as §3
Rattus norvegicus [11] = assay: The concentration required to induce head twich for 6 hours in rats when given sc (in vivo); type: functional; method in brief: as §1
[12] = molecular target: Serotonin 2 (5-HT2) receptor (Rattus norvegicus, UniProt P30994+P08909+P14842); assay: The concentration required to inhibit [3H]ketanserin binding to 5-hydroxytryptamine 2 receptor in rat brain membranes (in vitro); type: cell membranes
Method in brief: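 Male Sprague-Dawley rat cortical membranes (0.15 mg/mL protein) in Tris-HCl pH 7.6 with BSA 2 mg/mL. Incubated 15 min at 37 °C with compound and [3H]ketanserin (final 0.4 nM). Nonspecific binding from 10⁻⁶ M methysergide. Filtration and scintillation counting. IC50 by nonlinear regression; mean of at least 2 runs, 6 concentrations in triplicate.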

[13] = molecular target: T3, Adrenergic receptor alpha-1 (Rattus norvegicus, UniProt P15823+P23944+P43140); assay: The concentration required to inhibit 3[H]prazosin binding to Alpha-1 adrenergic receptor in rat brain membranes was measured (in vitro); type: cell membranes
T3 sequence (P15823 whole entry): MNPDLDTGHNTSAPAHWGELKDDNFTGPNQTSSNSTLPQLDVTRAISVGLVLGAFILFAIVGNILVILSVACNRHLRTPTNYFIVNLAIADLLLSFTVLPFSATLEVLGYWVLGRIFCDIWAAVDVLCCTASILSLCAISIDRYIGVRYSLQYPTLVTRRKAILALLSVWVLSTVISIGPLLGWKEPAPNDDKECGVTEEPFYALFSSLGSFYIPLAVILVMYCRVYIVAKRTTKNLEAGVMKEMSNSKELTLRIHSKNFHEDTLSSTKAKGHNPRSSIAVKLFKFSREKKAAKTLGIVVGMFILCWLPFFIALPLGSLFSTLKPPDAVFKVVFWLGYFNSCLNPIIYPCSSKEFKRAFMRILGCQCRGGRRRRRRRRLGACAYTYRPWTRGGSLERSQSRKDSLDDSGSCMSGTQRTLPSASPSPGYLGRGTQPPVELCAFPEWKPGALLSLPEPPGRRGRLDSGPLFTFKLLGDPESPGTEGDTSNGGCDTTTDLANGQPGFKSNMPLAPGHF
T3 sequence (P23944 whole entry): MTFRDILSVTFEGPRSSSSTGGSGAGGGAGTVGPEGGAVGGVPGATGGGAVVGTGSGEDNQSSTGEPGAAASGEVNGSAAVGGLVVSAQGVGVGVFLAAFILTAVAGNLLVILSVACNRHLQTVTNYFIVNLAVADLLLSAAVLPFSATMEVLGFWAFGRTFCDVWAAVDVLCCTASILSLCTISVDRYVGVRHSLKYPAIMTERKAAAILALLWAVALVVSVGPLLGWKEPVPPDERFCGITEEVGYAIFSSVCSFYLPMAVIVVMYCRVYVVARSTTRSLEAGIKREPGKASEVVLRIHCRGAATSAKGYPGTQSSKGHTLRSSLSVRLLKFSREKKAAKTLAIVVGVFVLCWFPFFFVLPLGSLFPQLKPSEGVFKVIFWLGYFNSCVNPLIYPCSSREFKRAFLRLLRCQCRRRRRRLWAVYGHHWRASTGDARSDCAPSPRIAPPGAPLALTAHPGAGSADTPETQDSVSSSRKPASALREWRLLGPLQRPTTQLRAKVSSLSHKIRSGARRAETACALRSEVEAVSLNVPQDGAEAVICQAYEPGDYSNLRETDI
T3 sequence (P43140 whole entry): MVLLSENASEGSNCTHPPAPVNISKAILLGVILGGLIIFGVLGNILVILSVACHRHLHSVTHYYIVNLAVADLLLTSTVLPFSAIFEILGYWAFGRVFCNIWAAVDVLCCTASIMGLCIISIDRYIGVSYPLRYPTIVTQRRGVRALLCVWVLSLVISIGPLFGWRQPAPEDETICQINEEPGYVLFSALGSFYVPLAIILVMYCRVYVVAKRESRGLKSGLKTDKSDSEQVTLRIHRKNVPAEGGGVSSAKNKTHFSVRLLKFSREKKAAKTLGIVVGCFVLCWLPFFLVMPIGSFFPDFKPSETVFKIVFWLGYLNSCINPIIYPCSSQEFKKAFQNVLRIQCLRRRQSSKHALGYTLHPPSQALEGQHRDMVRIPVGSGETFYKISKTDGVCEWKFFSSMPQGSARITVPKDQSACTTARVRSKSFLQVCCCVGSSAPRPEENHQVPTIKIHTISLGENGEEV
Method in brief: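 Male Sprague-Dawley rat cerebrocortical membranes (0.15 mg/mL protein) in Tris-HCl pH 7.6 with BSA 2 mg/mL. Incubated 40 min at 25 °C with compound and [3H]prazosin (final 0.065 nM). Nonspecific binding from 10⁻⁶ M phentolamine. Filtration and scintillation counting. IC50 values are the mean of at least 2 runs, each with 6 concentrations in triplicate.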

T1 sequence (P61169 whole entry): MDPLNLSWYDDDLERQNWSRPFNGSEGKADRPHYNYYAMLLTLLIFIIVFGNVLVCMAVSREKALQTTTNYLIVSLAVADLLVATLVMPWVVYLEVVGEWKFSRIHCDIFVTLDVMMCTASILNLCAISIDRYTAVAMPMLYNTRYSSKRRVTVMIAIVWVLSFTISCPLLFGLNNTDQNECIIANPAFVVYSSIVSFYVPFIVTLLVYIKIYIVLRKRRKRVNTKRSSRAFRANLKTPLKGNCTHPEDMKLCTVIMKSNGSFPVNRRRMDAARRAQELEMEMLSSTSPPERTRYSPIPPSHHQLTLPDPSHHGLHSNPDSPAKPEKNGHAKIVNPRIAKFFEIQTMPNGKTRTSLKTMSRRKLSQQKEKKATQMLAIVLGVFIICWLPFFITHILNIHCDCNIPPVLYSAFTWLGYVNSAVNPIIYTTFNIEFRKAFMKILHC
Chain of Histamine H1 receptor (P31389 whole entry): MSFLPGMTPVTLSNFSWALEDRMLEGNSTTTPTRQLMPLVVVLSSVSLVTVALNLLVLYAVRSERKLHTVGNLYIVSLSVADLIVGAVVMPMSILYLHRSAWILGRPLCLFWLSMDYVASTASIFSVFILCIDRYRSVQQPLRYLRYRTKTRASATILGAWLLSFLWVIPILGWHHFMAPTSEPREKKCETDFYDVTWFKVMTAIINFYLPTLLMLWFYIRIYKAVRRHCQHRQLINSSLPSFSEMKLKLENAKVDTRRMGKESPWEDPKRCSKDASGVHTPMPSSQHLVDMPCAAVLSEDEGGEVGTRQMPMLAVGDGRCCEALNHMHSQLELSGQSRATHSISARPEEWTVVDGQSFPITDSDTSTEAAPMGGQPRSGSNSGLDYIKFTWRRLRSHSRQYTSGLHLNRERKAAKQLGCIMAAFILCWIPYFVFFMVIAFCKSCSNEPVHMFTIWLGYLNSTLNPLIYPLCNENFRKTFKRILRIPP

Compound	ED50 (Rattus norvegicus [1]) [mg/kg]	ED50 (Mus musculus [2]) [mg/kg]	pKi (Histamine H1 receptor)	ED50 (Rattus norvegicus [3]) [mg/kg]	ED50 (Rattus norvegicus [4]) [mg/kg]	pKi (D(2) dopamine receptor [5])	ED50 (Rattus norvegicus [6]) [mg/kg]	pKi [7]	ED50 (Rattus norvegicus [8]) [mg/kg]	ED50 (Mus musculus [9]) [mg/kg]	pIC50 (D(2) dopamine receptor [10])	ED50 (Rattus norvegicus [11]) [mg/kg]	IC50 [12] [nM]	IC50 [13] [nM]
O=S1(=O)c2cccc3cccc(c23)N1CCCN1CCN(c2ccc(F)cc2)CC1 [FANANSERIN]	5.91	0.43	7.60	2.38	0.99	< 6.00	14.2	7.15	0.65	0.16	< 6.00	0.45	–	–
O=S1(=O)c2cccc3cccc(c23)N1CCCCN1CCN(c2ccc(F)cc2)CC1	–	–	–	–	–	–	–	–	–	–	6.52	–	3.7	11
